Source: ChEMBL document CHEMBL4145524, “Chemoenzymatically synthesized GM3 analogues as potential therapeutic agents to recover nervous functionality after injury by inducing neurite outgrowth” (2018)
Calls of active or inactive are those of the source. The calls are words filed in the database; no cut-off is given here.

Columns and labels:
PC-12 [1] = test: Induction of neuritogenesis in rat PC12 cells assessed as neurite bearing cells at 10 uM after 72 hrs by inverted microscopic analysis relative to control; format: functional
How it was run: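 PC12 cells (ATCC; grown in DMEM, 10% heat-inactivated horse serum, 5% FBS, 37 °C, 5% CO2) seeded at 2×10^4/well on poly-L-lysine, attached 24 h, then 24 h in low-serum DMEM (1% horse serum, 0.5% FBS). Compound at 10 μM for 72 h, no NGF. Score cells with at least one neurite ≥2× cell-body diameter, ≥200 cells/sample; mean ± S.D., ≥3 repeats.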

PC-12 [2] = test: Induction of neuritogenesis in NGF-induced rat PC12 cells assessed as neurite bearing cells at 10 uM cotreated with 25 ng/ml NGF after 72 hrs by inverted microscopic analysis relative to control; format: functional
How it was run: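 PC12 cells plated on poly-L-lysine-coated wells at 2×10^4/well, switched to DMEM with 1% horse serum and 0.5% FBS for 24 h, then given compound together with NGF 25 ng/ml for 72 h. Inverted microscopy. Percentage of cells bearing at least one neurite twice the cell-body diameter, over ≥200 cells per sample; mean ± S.D., at least three experiments.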

| SMILES | Activity (PC-12 [1]) | Activity (PC-12 [2]) |
| --- | --- | --- |
| CCCCCCCCCCCCC/C=C/[C@@H](O)[C@H](CO[C@@H]1O[C@H](CO[C@]2(C(=O)O)C[C@H](O)[C@@H](NC(C)=O)[C@H]([C@@H](O)[C@H](O)CO)O2)[C@H](O)[C@H](O)[C@H]1O)NC(=O)CCCCCCCCCCCCCCCCC | inactive | inactive |
| CCCCCCCCCCCCC/C=C/[C@@H](O)[C@H](CO[C@@H]1O[C@H](CO)[C@@H](O[C@@H]2O[C@H](CO)[C@H](O)[C@H](O[C@]3(C(=O)O)C[C@H](O)[C@@H](NC(=O)CCl)[C@H]([C@@H](O)[C@H](O)CO)O3)[C@H]2O)[C@H](O)[C@H]1O)NC(=O)CCCCCCCCCCCCCCCCC | 8% | inactive |
| CCCCCCCCCCCCC/C=C/[C@@H](O)[C@@H](N)CO[C@@H]1O[C@H](CO[C@]2(C(=O)O)C[C@H](O)[C@@H](NC(C)=O)[C@H]([C@@H](O)[C@H](O)CO)O2)[C@H](O)[C@H](O)[C@H]1O | 9% | inactive |
| CCCCCCCCCCCCC/C=C/[C@@H](O)[C@H](CO[C@@H]1O[C@H](CO)[C@H](O)[C@H](O[C@]2(C(=O)O)C[C@H](O)[C@@H](NC(C)=O)[C@H]([C@@H](O)[C@H](O)CO)O2)[C@H]1O)NC(=O)CCCCCCCCCCCCCCCCC | inactive | inactive |
| CCCCCCCCCCCCC/C=C/[C@@H](O)[C@@H](N)CO[C@@H]1O[C@H](CO[C@]2(C(=O)O)C[C@H](O)[C@@H](NC(C)=O)[C@H]([C@@H](O)[C@H](O)CO)O2)[C@@H](O)[C@H](O)[C@H]1O | 26% | >30% |
| CCCCCCCCCCCCC/C=C/[C@@H](O)[C@H](CO[C@@H]1O[C@H](CO[C@]2(C(=O)O)C[C@H](O)[C@@H](NC(C)=O)[C@H]([C@@H](O)[C@H](O)CO)O2)[C@@H](O)[C@H](O)[C@H]1O)NC(=O)CCCCCCCCCCCCCCCCC | inactive | inactive |
| CCCCCCCCCCCCC/C=C/[C@@H](O)[C@@H](N)CO[C@@H]1O[C@H](CO)[C@H](O)[C@H](O[C@]2(C(=O)O)C[C@H](O)[C@@H](NC(C)=O)[C@H]([C@@H](O)[C@H](O)CO)O2)[C@H]1O | 6% | Active |
